Results reported in ChEMBL document CHEMBL1687928, “Discovery, optimization, and pharmacological characterization of novel heteroaroylphenylureas antagonists of C-C chemokine ligand 2 function” (J Med Chem, 2011).
Values after ≈ are worked out from the molar mass of the structure shown. Active and inactive are the calls of the source. No cut-off for these calls is given here.

Tests used:
[1] = target: C-C chemokine receptor type 2 (Homo sapiens) (UniProt P41597); type: cell-based; settings: HEK293
C-C chemokine receptor type 2 (Homo sapiens), sequence (P41597 whole entry, looked up): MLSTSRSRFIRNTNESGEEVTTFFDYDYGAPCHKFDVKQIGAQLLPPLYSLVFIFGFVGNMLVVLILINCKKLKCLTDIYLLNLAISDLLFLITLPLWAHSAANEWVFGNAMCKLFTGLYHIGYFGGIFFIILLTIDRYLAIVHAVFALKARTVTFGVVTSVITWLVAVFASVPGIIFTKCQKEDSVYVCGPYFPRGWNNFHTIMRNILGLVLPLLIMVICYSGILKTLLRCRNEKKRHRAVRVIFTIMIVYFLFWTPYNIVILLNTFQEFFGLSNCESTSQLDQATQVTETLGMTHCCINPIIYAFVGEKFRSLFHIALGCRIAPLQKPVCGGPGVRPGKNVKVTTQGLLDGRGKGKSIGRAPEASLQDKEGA

THP-1 = experiment: Cytotoxicity against human THP1 cells; type: cell-based
[2] = target: C-C chemokine receptor type 2 (Homo sapiens) (UniProt P41597); experiment: Antagonist activity at CCR2 in human THP1 cells assessed as inhibition of CCL2-induced calcium flux; type: functional, cell-based; settings: THP-1
In short: (§1)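 THP-1 cells in serum-free RPMI 1640 were loaded with 3 μM Fluo-3AM plus 0.1% F127 for 30 min at 37 °C. After washing, cells were resuspended at 5 × 10^6 cells/mL and kept at room temperature. They were pretreated 30 min with compound or DMSO, then stimulated with 100 ng/mL hCCL2. Fluorescence was read by flow cytometry at baseline for 15 s, then from 20 to 120 s. Inhibition is given as % of DMSO control.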

[3] = target: C-C chemokine receptor type 2 (Homo sapiens) (UniProt P41597); type: cell-based; settings: THP-1
[4] = target: C-C chemokine receptor type 2 (Homo sapiens) (UniProt P41597); experiment: Antagonist activity at CCR2 in human THP1 cells assessed as inhibition of CCL2-induced calcium flux at 50 uM; type: functional, cell-based; settings: THP-1; in short: as §1
[5] = target: T1, C5a anaphylatoxin chemotactic receptor 1 (Homo sapiens) (UniProt P21730); type: cell-based; settings: CHO
T1 sequence (whole entry): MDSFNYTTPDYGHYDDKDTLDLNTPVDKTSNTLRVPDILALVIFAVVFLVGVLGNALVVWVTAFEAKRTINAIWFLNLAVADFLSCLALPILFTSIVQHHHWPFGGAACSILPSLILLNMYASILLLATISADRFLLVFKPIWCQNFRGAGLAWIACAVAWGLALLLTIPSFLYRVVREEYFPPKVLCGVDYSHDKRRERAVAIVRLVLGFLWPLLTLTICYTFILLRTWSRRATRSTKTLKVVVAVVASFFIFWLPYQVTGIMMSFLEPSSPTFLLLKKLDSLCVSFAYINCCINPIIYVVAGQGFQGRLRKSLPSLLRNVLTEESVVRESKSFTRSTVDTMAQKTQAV

[6] = Aqueous solubility of the compound at pH 7.4; type: physicochemical
[7] = target: T2, C-X-C chemokine receptor type 1 (Homo sapiens) (UniProt P25024); type: cell-based; settings: neutrophils
T2 sequence (whole entry): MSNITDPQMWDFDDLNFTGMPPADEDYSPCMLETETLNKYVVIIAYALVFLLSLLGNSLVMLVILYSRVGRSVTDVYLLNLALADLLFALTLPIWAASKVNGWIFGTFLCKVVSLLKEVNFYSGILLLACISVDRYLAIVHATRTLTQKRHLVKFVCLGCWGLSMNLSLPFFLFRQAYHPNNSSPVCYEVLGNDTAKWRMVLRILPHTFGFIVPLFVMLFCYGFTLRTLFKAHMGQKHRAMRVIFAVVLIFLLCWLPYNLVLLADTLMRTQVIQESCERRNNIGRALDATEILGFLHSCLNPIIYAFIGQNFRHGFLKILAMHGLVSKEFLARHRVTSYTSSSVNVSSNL

[8] = Aqueous solubility of the compound at pH 1.2; type: physicochemical
[9] = target: T3, C-X-C chemokine receptor type 2 (Homo sapiens) (UniProt P25025); type: cell-based; settings: neutrophils
T3 sequence (whole entry): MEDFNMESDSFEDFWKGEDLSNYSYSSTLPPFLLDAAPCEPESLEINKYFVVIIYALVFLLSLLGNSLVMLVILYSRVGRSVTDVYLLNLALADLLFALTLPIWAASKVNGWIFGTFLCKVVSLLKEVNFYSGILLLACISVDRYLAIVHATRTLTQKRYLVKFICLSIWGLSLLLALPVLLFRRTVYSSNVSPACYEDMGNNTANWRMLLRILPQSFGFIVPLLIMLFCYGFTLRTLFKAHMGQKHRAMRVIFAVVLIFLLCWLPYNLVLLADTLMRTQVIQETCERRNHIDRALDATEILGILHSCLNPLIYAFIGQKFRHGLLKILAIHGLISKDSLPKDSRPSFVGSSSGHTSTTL

Row | Activity [1] | Activity [2] | Activity [3] | Activity [4] | solubility [6] [µg/mL] | Activity [7] | solubility [8] [µg/mL] | Activity [9] | SMILES | CC50 (THP-1) [µM] | Activity [5]
1 | inactive | Dose-dependent effect | inactive | Active |  |  |  |  | O=C(NC(=O)c1ccc2c(c1)OCO2)Nc1ccc(O)c(Cl)c1 | > 50 | 
2 | inactive |  | inactive |  | 5 (≈ 12.6 µM) | inactive | 3.9 (≈ 9.87 µM) | inactive | Cc1nn(C)c2ncc(C(=O)NC(=O)Nc3ccc(F)c(C(F)(F)F)c3)cc12 | > 50 | inactive
